Results from PubChem BioAssay AID493230 (Broad Institute, 2011).
Values joined by “and” are separate entries in the source; they are usually repeats but may differ in a detail not shown here. Equal entries are not always repeated. Active and inactive are the calls of the source.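 How the source made its calls: active means VEGF mRNA rise whose fitted curve reaches 40% activation within the highest concentration tested on that sample; inactive means the rest, including effects opposite to expected.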

Tested on: not listed separately
Experiment: activators raising VEGF transcript levels via HIF – cell-based, U2OS, RT-PCR, dry powder, set 3, orthogonal assay for HIF pathway activator project, dose response (AID 493230)
Details: U2OS VEGF mRNA induction, RT-PCR; at 38 µM (top of the series)
Outline: (§1)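 Test system: human osteosarcoma U2OS cells, endogenous VEGF-A mRNA. Input: 2,000 cells/well. Medium: DMEM without phenol red, 10% FBS. Dosing: compound dose-response dilution series, pinned twice per plate. Timing: 24 h plating, then 24 h compound exposure at 37 °C. Detection: TaqMan RT-PCR, VEGF-A vs beta-actin. Benchmarks: DMSO control. Replication: duplicates.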

Compound	activation
O=C(c1cc(-c2ccccc2)on1)N1CCc2cccnc21	-0.596% (inactive)
Cc1ccc(NC(=O)c2cc(-c3ccccc3)on2)cn1	4.97% (inactive)
O=C(Nc1cnc2ccccc2c1)c1cc(-c2ccccc2)on1	4.77% (inactive)
O=C(NCCN1CCCCC1)c1cc(-c2ccccc2)on1	2.31% (inactive)
CN1CCN(C(=O)c2cc(-c3ccccc3)on2)CC1	-2.38% (inactive)
O=C(c1cc(-c2ccccc2)on1)N1CCC(N2CCOCC2)CC1	12.2% (inactive)
O=C(NC1Cc2ccccc2C1)c1cc(-c2ccccc2)on1	-6% (inactive)
O=C(NCC1CCCCC1)c1cc(-c2ccccc2)on1	5.37% (inactive)
O=C(NCc1ccccc1)c1cc(-c2ccccc2)on1	-3.24% (inactive)
O=C(Nc1nnc(-c2ccccc2)s1)c1cc(-c2ccccc2)on1	2.88% (inactive)
Cc1ccc(CNC(=O)c2cc(-c3ccccc3)on2)cc1	-2.87% (inactive)
O=C(c1cc(-c2ccccc2)on1)N1CCC(N2CCCC2)CC1	5.5% (inactive)
CN(C)CCNC(=O)c1cc(-c2ccccc2)on1	-3.96% (inactive)
O=C(Nc1nc(-c2ccccc2)cs1)c1cc(-c2ccccc2)on1	12.2% (inactive)
O=C(c1cc(-c2ccccc2)on1)N1CCC(CO)CC1	2.91% (inactive)
O=C(Nc1ncc(-c2ccccc2)o1)c1cc(-c2ccccc2)on1	6.52% (inactive)
Cc1cccc(CNC(=O)c2cc(-c3ccccc3)on2)c1	9.8% (inactive)
Cn1c(NC(=O)c2cc(-c3ccccc3)on2)nc2ccccc21	-8.77% (inactive)
O=C(Nc1ccc2ccccc2n1)c1cc(-c2ccccc2)on1	6.04% (inactive)

Tested on: U2OS VEGF mRNA induction, RT-PCR
Experiment: as above
Details: not given
Outline: as §1

Compound	AC40
Oc1ccc(CN2CCC(Cc3ccccc3)CC2)c2cccnc12	6.73 µM
CCCCNC(=O)c1cc(-c2ccccc2)on1	25 µM
N#CC1(c2ccccc2)CCN(Cc2ccc(O)c3ncccc23)CC1	31.9 µM
c1ccc(-c2nnc(-c3ccccn3)nc2NCC2CC2)cc1	2.29 µM
O=C(NCCCCO)c1cc(-c2ccccc2)on1	9.04 µM
c1ccc(-c2nnc(-c3ccccn3)nc2NCCN2CCOCC2)cc1	7.65 µM
O=C(NCCCn1ccnc1)c1cc(-c2ccccc2)on1	17.2 µM
O=C(Nc1nc2ccccc2s1)c1cc(-c2ccccc2)on1	> 38 µM (inactive)
O=C(NCC1CC1)c1cc(-c2ccccc2)on1	24.9 µM
OCC1CCN(Cc2ccc(O)c3ncccc23)CC1	2.6 µM
C[C@@H](Nc1nc(-c2ccccn2)nnc1-c1ccccc1)C1CCCCC1	0.545 µM
Cc1ccc(Nc2nc(-c3ccccn3)nnc2-c2ccccc2)cn1	4.94 µM
c1ccc(-c2nnc(-c3ccccn3)nc2N2CCC(N3CCOCC3)CC2)cc1	6.33 µM
Cn1c(-c2ccccc2)cnc1NC(=O)c1cc(-c2ccccc2)on1	24.6 µM
Cc1cccc(Nc2nc(-c3ccccn3)nnc2-c2ccccc2)n1	2.98 µM
Cc1ccc(CNc2nc(-c3ccccn3)nnc2-c2ccccc2)cc1	1.01 µM
C=CCNc1nc(-c2ccccn2)nnc1-c1ccccc1	4.08 µM
c1ccc(-c2nnc(-c3ccccn3)nc2NCCCN2CCOCC2)cc1	6.44 µM
O=C(NCCN1CCOCC1)c1cc(-c2ccccc2)on1	29.1 µM
CC(Nc1nc(-c2ccccn2)nnc1-c1ccccc1)c1ccccc1 (configuration not stated)	1.55 µM
c1ccc(-c2cccc(CNc3nc(-c4ccccn4)nnc3-c3ccccc3)c2)cc1	0.529 µM
Cc1cccc(CNc2nc(-c3ccccn3)nnc2-c2ccccc2)c1	1.48 µM
c1ccc(CCNc2nc(-c3ccccn3)nnc2-c2ccccc2)cc1	5.17 µM

Compound	AC40
c1ccc(-c2nnc(-c3ccccn3)nc2NCc2ccccn2)cc1	4.1 µM
O=C(c1cc(-c2ccccc2)on1)N1CCN(c2ccncc2)CC1	35.8 µM
Cc1ccccc1CNC(=O)c1cc(-c2ccccc2)on1	> 38 µM (inactive)
COc1ccc(CNc2nc(-c3ccccn3)nnc2-c2ccccc2)cc1	1.24 µM
c1ccc(-c2nnc(-c3ccccn3)nc2NCCc2ccccn2)cc1	6.47 µM
c1ccc(-c2nnc(-c3ccccn3)nc2NCC2CCCCC2)cc1	1.4 µM
c1ccc(-c2csc(Nc3nc(-c4ccccn4)nnc3-c3ccccc3)n2)cc1	0.495 µM
Cc1ccc(CNc2nc(-c3ccccn3)nnc2-c2ccccc2)cc1C	0.83 µM
COc1cccc(CNc2nc(-c3ccccn3)nnc2-c2ccccc2)c1	1.21 µM
CC1CN(Cc2ccc(O)c3ncccc23)CC(C)O1 (configuration not stated)	12.5 µM
c1ccc(-c2nnc(-c3ccccn3)nc2Nc2nc3ccccc3s2)cc1	0.427 µM
Cn1c(-c2ccccc2)cnc1Nc1nc(-c2ccccn2)nnc1-c1ccccc1	4.51 µM
c1ccc(-c2nnc(-c3ccccn3)nc2NCc2cccnc2)cc1	3.44 µM
O=C(NCCCN1CCOCC1)c1cc(-c2ccccc2)on1	28 µM
CC(C)(C)OC(=O)N1CCN(Cc2ccc(O)c3ncccc23)CC1	9.12 µM
c1ccc(-c2nnc(-c3ccccn3)nc2N2CCC(C3CCCCC3)C2)cc1 (configuration not stated)	0.535 µM
O=C(Nc1ncc2ccccc2n1)c1cc(-c2ccccc2)on1	29.4 µM
OCC1CCN(c2nc(-c3ccccn3)nnc2-c2ccccc2)CC1	10.9 µM
c1ccc(CNc2nc(-c3ccccn3)nnc2-c2ccccc2)cc1	1.45 µM
Cc1ccccc1CNc1nc(-c2ccccn2)nnc1-c1ccccc1	0.853 µM
O=C(NCCCO)c1cc(-c2ccccc2)on1	15.7 µM
C[C@@H](Nc1nc(-c2ccccn2)nnc1-c1ccccc1)c1ccccc1	1.45 µM
Cc1cccc(NC(=O)c2cc(-c3ccccc3)on2)n1	> 38 µM (inactive)

Compound	AC40
c1ccc(-c2nnc(-c3ccccn3)nc2NCC2CCOCC2)cc1	6.69 µM
c1ccc(-c2cnc(Nc3nc(-c4ccccn4)nnc3-c3ccccc3)s2)cc1	0.433 µM
Oc1ccc(CN2CCc3ccccc3C2)c2cccnc12	3.02 µM and 6.18 µM
Oc1ccc(CN2CCC3CCCCC3C2)c2cccnc12 (configuration not stated)	1.58 µM
COc1ccccc1N1CCN(Cc2ccc(O)c3ncccc23)CC1	0.384 µM
CC(C)(C)CCNc1nc(-c2ccccn2)nnc1-c1ccccc1	0.782 µM and 0.753 µM
OCCCNc1nc(-c2ccccn2)nnc1-c1ccccc1	8.68 µM
O=C(NC1CCc2ccccc2C1)c1cc(-c2ccccc2)on1 (configuration not stated)	> 38 µM (inactive)
Clc1cccc(CNc2nc(-c3ccccn3)nnc2-c2ccccc2)c1	0.953 µM
CC(C)(C)CCNC(=O)c1cc(-c2ccccc2)on1	> 38 µM (inactive)
c1ccc(-c2nnc(Nc3nc(-c4ccccn4)nnc3-c3ccccc3)s2)cc1	1.08 µM
CN(C)c1nc(-c2ccccn2)nnc1-c1ccccc1	6.76 µM
c1ccc(-c2ccc(CNc3nc(-c4ccccn4)nnc3-c3ccccc3)cc2)cc1	0.276 µM
c1ccc(-c2nnc(-c3ccccn3)nc2N2CCC(c3ccccc3)C2)cc1 (configuration not stated)	1.05 µM
CC(C)(C)c1ccc(CNc2nc(-c3ccccn3)nnc2-c2ccccc2)cc1	0.401 µM
Oc1ccc(CNC2Cc3ccccc3C2)c2cccnc12	12.9 µM
c1ccc(-c2nnc(-c3ccccn3)nc2Nc2cnc3ccccc3n2)cc1	1.48 µM
CN1CCN(c2nc(-c3ccccn3)nnc2-c2ccccc2)CC1	5.84 µM
C[C@H](Nc1nc(-c2ccccn2)nnc1-c1ccccc1)C1CCCCC1	1.06 µM
c1ccc(-c2nnc(-c3ccccn3)nc2N2CCN(c3ccncc3)CC2)cc1	2.91 µM
O=C(Nc1cn2ccccc2n1)c1cc(-c2ccccc2)on1	5.31 µM
Oc1ccc(CNC2CCc3ccccc32)c2cccnc12 (configuration not stated)	27.1 µM
